Laboratory results from article PMC2114648 (The Journal of Cell Biology, 1987).
Where “and” joins values, the source holds several entries; their conditions need not be identical. Equal entries are not always repeated. Where two headings read alike, the source gives them in different places.

Key:
[1] = target: T1, EGF receptor on MDCK cells (Canis lupus familiaris, UniProt A0A8I3RYJ5); assay type: binding, canine; settings: for EGF bound, % of the total tracer added: 4 C, 50,000 cpm [125I]EGF
Procedure, shortened: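 Confluent MDCK filter monolayers (1.8–2.0×10^6 cells/well) washed three times with cold PBS. Hepes buffer (50 mM Hepes, 1% BSA, pH 7.4) added both sides. 50,000 cpm [125I]EGF (194 µCi/µg) plus unlabeled EGF 1–200 ng/ml applied to apical or basal side. Incubated 6 h at 4°C, then washed. Filters excised and gamma-counted. Scatchard analysis.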

MDCK cells = assay type: in vitro ADME, canine
Procedure, shortened: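 MDCK monolayers on nitrocellulose Millicell filters, 5–7 d after plating (1.8–2.0×10^6 cells/well at confluence). Both sides washed with PBS pH 7.4. Chloramine-T-iodinated EGF tracer added to one side at 4°C, then held at 4, 15 or 37°C, with [14C]inulin (50,000 cpm) as leak marker. In a second format, tracer was bound basally 2.5 h at 4°C, washed, and moved to 37°C. Triplicate wells, mean ± SD.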

[2] = Diffusion across nitrocellulose filter of empty chambers; assay type: in vitro ADME; settings: empty chamber, nitrocellulose filter without cells; 2 h; ~50,000 cpm tracer
[3] = target: T1, EGF receptor on MDCK cells; assay type: cell-based, canine
Procedure, shortened: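 MDCK monolayers on 0.45-µm nitrocellulose filter chambers, used 5–7 d after plating. Hepes buffer pH 7.4. 50,000 cpm (0.137 ng) chloramine-T-iodinated EGF plus 50,000 cpm [14C]inulin leakage marker added apically or basally. Opposite side sampled every 30 min with buffer replacement. Cumulative counts expressed as % of tracer added. Antibody 1:100 preincubated basally 60 min at 37°C, sampled over 4.5 h. Triplicate wells.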

[4] = test system: insulin receptors on MDCK cells; assay: [125I]insulin binding to basal or apical surface of MDCK cells; parameters: species or system canine; settings: Hepes buffer, 15 C

| EGF bound, % of the total tracer added ([1]; apical surface of MDCK cells) | EGF bound, % of the total tracer added ([1]; basal surface of MDCK cells, binding maximal within 4 h) | Concentration of cold EGF that inhibited binding by 50% ([1]; basal surface of MDCK cells, 6 h at 4 C, competition with [125I]EGF) [ng/mL] | Effect of unlabeled EGF on transport of tracer EGF, basal-to-apical ([3]; 0.85 nM (5 ng/ml) unlabeled EGF) | Effect of unlabeled EGF on transcytosis of labeled EGF, apical-to-basal ([3]; 110 nM cold EGF) | Effect of unlabeled EGF on transcytosis of labeled EGF, basal-to-apical ([3]; 110 nM unlabeled EGF) | Substance | Transport of EGF basal-to-apical at 4 C (in words) (MDCK cells; 4 C versus 37 C, mean of triplicate wells) | Transport of EGF basal-to-apical at 15 C (in words) (MDCK cells; 15 C versus 37 C, mean of triplicate wells) | Transport in the apical-to-basal direction (in words) (MDCK cells; MDCK monolayer) | Time to appearance of EGF at the apical surface after warming (MDCK cells; pre-bound tracer on basal surface, warmed from 4 C to 37 C) [min] | Diffusion across the membrane, % of the total added [2] [%] | Binding of insulin [4] | Transport in either direction (in words) (MDCK cells; MDCK monolayer, basal-to-apical and apical-to-basal) |
| --- | --- | --- | --- | --- | --- | --- | --- | --- | --- | --- | --- | --- | --- |
| < 1% and 0.8% | 6.5% and ~ 6% | 5 | substantial de- crease | no effect | completely inhibited | epidermal growth factor [EGF] | even further decreased | markedly decreased | No transport | ≤ 15 | 22 |  |  |
|  |  |  |  |  |  | insulin |  |  |  |  |  | failed to detect binding | not observed |
